Laboratory results reported in ChEMBL document CHEMBL4049428, “Exploring Derivatives of Quinazoline Alkaloid l-Vasicine as Cap Groups in the Design and Biological Mechanistic Evaluation of Novel Antitumor Histone Deacetylase Inhibitors” (J Med Chem, 2017).
Activity calls are given as the source filed them. The calls are words filed in the database; no cut-off is given here.

Key:
Homo sapiens = species: Homo sapiens; assay: Inhibition of HDAC in human HeLa nuclear extract up to 2 uM using Boc-Lys(Ac)-AMC as substrate measured after 30 mins by fluorometric analysis
THP-1 = assay: Cytotoxicity against human THP1 cells assessed as growth inhibition at 10 uM after 48 hrs by MTT assay; type: functional; details: THP-1, 48 h, read-out: GI
Method in brief: (§1)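 MTT assay, 48 h exposure; adherent lines seeded 12 h and suspension lines 4 h before compound. Media: RPMI-1640/10% FCS (THP-1, HL-60, Colo-205, Caco-2, A549), DMEM/10% FCS (A549, MIAPaCa-2, MCF-7). MTT 4 h, formazan dissolved in DMSO, absorbance 570 nm. Mean ± S.D of three experiments in triplicate; SAHA 5 µM reference.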

HL-60 [1] = assay: Cytotoxicity against human HL60 cells assessed as growth inhibition at 10 uM after 48 hrs by MTT assay; type: functional; details: HL-60, 48 h, read-out: GI; method in brief: as §1
MOLT-4 [2] = assay: Cytotoxicity against human MOLT4 cells assessed as growth inhibition at 10 uM after 48 hrs by MTT assay; type: functional; details: MOLT-4, 48 h, read-out: GI
COLO 205 = assay: Cytotoxicity against human COLO205 cells assessed as growth inhibition at 10 uM after 48 hrs by MTT assay; type: functional; details: COLO 205, 48 h, read-out: GI; method in brief: as §1
Caco-2 = assay: Cytotoxicity against human Caco2 cells assessed as growth inhibition at 10 uM after 48 hrs by MTT assay; type: functional; details: Caco-2, 48 h, read-out: GI; method in brief: as §1
MIA PaCa-2 [3] = assay: Cytotoxicity against human MIAPaCa2 cells assessed as growth inhibition at 10 uM after 48 hrs by MTT assay; type: functional; details: MIA PaCa-2, 48 h, read-out: GI; method in brief: as §1
PC-3 = assay: Cytotoxicity against human PC3 cells assessed as growth inhibition at 10 uM after 48 hrs by MTT assay; type: functional; details: PC-3, 48 h, read-out: GI
A549 = assay: Cytotoxicity against human A549 cells assessed as growth inhibition at 10 uM after 48 hrs by MTT assay; type: functional; details: A549, 48 h, read-out: GI; method in brief: as §1
MCF7 = assay: Cytotoxicity against human MCF7 cells assessed as growth inhibition at 10 uM after 48 hrs by MTT assay; type: functional; details: MCF7, 48 h, read-out: GI; method in brief: as §1
MIA PaCa-2 [4] = assay: Cytotoxicity against human MIAPaCa2 cells assessed as growth inhibition after 48 hrs by MTT assay; type: functional, cell-based; details: MIA PaCa-2, 48 h; method in brief: as §1
P388 [5] = assay: Antitumor activity against mouse P388 cells implanted in CDF1 mouse assessed as increase in median survival time at 50 mg/kg, ip administered for 9 consecutive days; type: functional
Method in brief: (§2)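 P388 leukemia cells were harvested from 6–7-day-old ascites grown in the peritoneum of female DBA/2 mice. Female CDF1 mice (18–23 g) received 5×10^5 cells i.p. on day 0. Next day they were randomized into groups of 7 and dosed i.p. daily for 9 consecutive days; controls got 0.2 ml normal saline. Mortality was followed to day 18, with median survival time and %T/C calculated.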

HL-60 [6] = assay: Induction of mitochondrial membrane potential loss in human HL60 cells at 1 uM measured after 48 hrs by Rh123 dye-based flow cytometric analysis (reference value: 5.6%); type: functional
Method in brief: (§3)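 Cells seeded in 6-well plates 2-4 h, then 48 h with compound; Rh-123 1 µM added for the final half hour; cells centrifuged, washed twice in PBS, resuspended in PBS, and Ψm loss quantified by flow cytometry as percentage of cells.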

HL-60 [7] = assay: Induction of mitochondrial membrane potential loss in human HL60 cells assessed as intact mitochondrial membrane potential at 1 uM measured after 48 hrs by Rh123 dye-based flow cytometric analysis (reference value: 91.3%); type: functional; method in brief: as §3
MOLT-4 [8] = assay: Induction of mitochondrial membrane potential loss in human MOLT4 cells at 1 uM measured after 48 hrs by Rh123 dye-based flow cytometric analysis (reference value: 9.6%); type: functional; method in brief: as §3
MOLT-4 [9] = assay: Induction of mitochondrial membrane potential loss in human MOLT4 cells assessed as intact mitochondrial membrane potential at 1 uM measured after 48 hrs by Rh123 dye-based flow cytometric analysis (reference value: 90.4%); type: functional; method in brief: as §3
P388 [10] = assay: Antitumor activity against mouse P388 cells implanted in CDF1 mouse assessed as increase in median survival time at 20 mg/kg, ip administered for 9 consecutive days; type: functional, organism-based; method in brief: as §2

## O=C(CCCCCCCC(=O)Nc1ccccc1CN1CC[C@H](O)C1)NO
Homo sapiens
  inhibition: Active
THP-1
  inhibition of growth at 10 µM: 17%
HL-60 [1]
  inhibition of growth at 10 µM: 6%
MOLT-4 [2]
  inhibition of growth at 10 µM: 30%
COLO 205
  inhibition of growth at 10 µM: 7%
Caco-2
  inhibition of growth at 10 µM: 5%
MIA PaCa-2 [3]
  inhibition of growth at 10 µM: 2%
PC-3
  inhibition of growth at 10 µM: 12%
A549
  inhibition of growth at 10 µM: 5%
MCF7
  inhibition of growth at 10 µM: 3%

## O=C(CCCC(=O)N[C@H]1CCN(Cc2ccccc2)C1)NO
Homo sapiens
  inhibition: inactive

## O=C(CCCCCCC(=O)N[C@H]1CCN(Cc2ccccc2)C1)NO
Homo sapiens
  inhibition: inactive

## O=C(CCCCCCC(=O)N[C@@H]1CCN(Cc2ccccc2)C1)NO
Homo sapiens
  inhibition: inactive

## O=C(CCCCC(=O)N[C@H]1CCN(Cc2ccccc2)C1)NO
Homo sapiens
  inhibition: inactive

## O=C(CCCCC(=O)Nc1ccccc1CN1CC[C@H](O)C1)NO
Homo sapiens
  inhibition: Active
THP-1
  inhibition of growth at 10 µM: 37%
HL-60 [1]
  inhibition of growth at 10 µM: 29%
MOLT-4 [2]
  inhibition of growth at 10 µM: 38%
COLO 205
  inhibition of growth at 10 µM: 22%
Caco-2
  inhibition of growth at 10 µM: 31%
MIA PaCa-2 [3]
  inhibition of growth at 10 µM: 12%
PC-3
  inhibition of growth at 10 µM: 15%
A549
  inhibition of growth at 10 µM: 19%
MCF7
  inhibition of growth at 10 µM: 26%

## O=C(CCCC(=O)N[C@@H]1CCN(Cc2ccccc2)C1)NO
Homo sapiens
  inhibition: inactive

## O=C(CCCCCCCC(=O)N[C@H]1CCN(Cc2ccccc2)C1)NO
Homo sapiens
  inhibition: inactive

## O=C(CCCCCCC(=O)Nc1ccccc1)NO [VORINOSTAT]
MIA PaCa-2 [4]
  IC50: 2200 nM
P388 [5]
  Activity: Active
HL-60 [6]
  Activity: 12.9%
HL-60 [7]
  Activity: 75.6%
MOLT-4 [8]
  Activity: 28.4%
MOLT-4 [9]
  Activity: 71.6%

## O=c1[nH]cc(F)c(=O)[nH]1
P388 [10]
  Activity: Active

## O=C(CCCCC(=O)N[C@@H]1CCN(Cc2ccccc2)C1)NO
Homo sapiens
  inhibition: inactive

## O=C(CCCC(=O)Nc1ccccc1CN1CC[C@H](O)C1)NO
Homo sapiens
  inhibition: Active
THP-1
  inhibition of growth at 10 µM: 3%
HL-60 [1]
  inhibition of growth at 10 µM: 3%
MOLT-4 [2]
  inhibition of growth at 10 µM: 27%
COLO 205
  inhibition of growth at 10 µM: 26%
Caco-2
  inhibition of growth at 10 µM: 1%
MIA PaCa-2 [3]
  inhibition of growth at 10 µM: 4%
PC-3
  inhibition of growth at 10 µM: 2%
A549
  inhibition of growth at 10 µM: 5%
MCF7
  inhibition of growth at 10 µM: 5%

## O=C(CCCCCCCC(=O)N[C@@H]1CCN(Cc2ccccc2)C1)NO
Homo sapiens
  inhibition: inactive
